Assay results from different studies.
Compare with care: the assays were run in different laboratories.
SRPK2: SRSF protein kinase 2 (SRPK2, Homo sapiens, UniProt P78362)
BCHE: Cholinesterase (BCHE, Equus caballus, UniProt P81908)

C[C@]12CC[C@@H]3c4ccc(OC(=O)N(CCCl)CCCl)cc4CC[C@H]3[C@@H]1CC[C@@H]2OP(=O)(O)O — koff (Tyrosine-protein phosphatase non-receptor type 11 (PTPN11, Homo sapiens, UniProt Q06124); binding, SPR): 0.02 s⁻¹
COc1ncccc1-c1cnn2ccc(N3CCN(C(=O)OC(C)C)CC3)nc12 — remaining binding (SRPK2; binding, competition with immobilised ligand; 1 µM): 28%
COc1cc2c(cc1OC)C(=O)N(CC1CCNCC1)C2 — inhibition (BCHE; enzyme activity, inhibitor, Ellman; 1 µM): 6.8%
CCN(CC)CCCC[C@H](NC(=O)[C@H](CC(C)C)NC(=O)[C@H](C)NC(=O)[C@H](Cc1ccccc1)NC(=O)c1ccc(C(C)(C)C)cc1)C(=O)N[C@@H](CO)C(=O)OC — ΔTm (Peregrin, bromodomain (BRPF1, Homo sapiens, UniProt P55201); thermal stability, DSF; 25 µM): 0.47 °C
O=P(O)(O)O[C@H]1O[C@H](CO)[C@@H](O)[C@H](O)[C@H]1O — Km (Glycogen phosphorylase, muscle form (PYGM, Oryctolagus cuniculus, UniProt P00489); enzyme activity, substrate): 920 µM
O=c1ccc2ccc3occc3c2o1 — activity vs control (Aldehyde dehydrogenase, dimeric NADP-preferring (ALDH3A1, Homo sapiens, UniProt P30838); enzyme activity, inhibitor, absorbance; 10 µM): 28.3%
Cn1cc(-c2cc(F)cc(N3CCn4c(cc5c4CCCC5)C3=O)c2CO)cc(Nc2ccc(N3CCN(C4COC4)CC3)cn2)c1=O — inhibition (SRPK2; enzyme activity, inhibitor; 0.1 µM): 3%
COc1cc2c(cc1OC)C(=O)N(CC1CCN(Cc3cccnc3)CC1)C2 — inhibition (BCHE; enzyme activity, inhibitor, Ellman; 1 µM): 2.7%
C#Cc1n[nH]c2c(-c3cn([C@@H](C)c4ccccn4)c(=O)[nH]c3=O)cc(F)cc12 — inhibition (BDNF/NT-3 growth factors receptor (NTRK2, Homo sapiens, UniProt Q16620); enzyme activity, inhibitor; 0.1 µM): 3.7%
COc1cc2c(cc1OC)C(=O)N(CC1CCN(Cc3ccccc3)CC1)C2 — inhibition (BCHE; enzyme activity, inhibitor, Ellman; 1 µM): -4.8%
Nc1ncc(-c2nc(N3CCOCC3)nc(N3CCOCC3)n2)c(C(F)F)n1 — remaining binding (Dual specificity mitogen-activated protein kinase kinase 3 (MAP2K3, Homo sapiens, UniProt P46734); binding, competition with immobilised ligand; 10 µM): 78%
COc1cc2c(cc1OC)C(=O)N(Cc1ccccn1)C2 — inhibition (BCHE; enzyme activity, inhibitor, Ellman; 1 µM): -8.8%
Cc1nn(C)cc1-c1nc2c(N3CCN(Cc4ccc(Cl)cc4)CC3)c(Cl)cnc2[nH]1 — remaining binding (Mitogen-activated protein kinase kinase kinase 6 (MAP3K6, Homo sapiens, UniProt O95382); binding, competition with immobilised ligand; 1 µM): 100%
